Measured values: ChEMBL document CHEMBL1145100, “Structure-activity relationship of imidazo[1,2-a]pyridines as ligands for detecting beta-amyloid plaques in the brain” (J Med Chem, 2003)

How the values were obtained:
Mus musculus [1] = assay: Biodistribution of radioactivity in normal mice (ICR) skin after 6 hours of intravenous injection of [125I]-16(IMPY); assay type: ADME, organism-based, Zone of skin; conditions: in vivo
Outline: (§1)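 Male ICR mice, 2-3 months old, 20-30 g, under ether anesthesia, given 0.15 mL of 0.1% bovine serum albumin solution containing the [125I] tracer into the tail vein. Killed by cardiac excision at set times after injection. Organs removed and weighed, then gamma-counted. % dose per organ computed against diluted aliquots of the injected material.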

Mus musculus [2] = assay: Biodistribution of radioactivity in normal mice (ICR) heart after 6 hours of intravenous injection of [125I]-16(IMPY); assay type: ADME, organism-based; conditions: in vivo; outline: as §1
Mus musculus [3] = assay: Biodistribution of radioactivity in normal mice (ICR) lung after 2 hours of intravenous injection of [125I]-16(IMPY); assay type: ADME, organism-based; conditions: in vivo; outline: as §1
Mus musculus [4] = assay: Biodistribution of radioactivity in normal mice (ICR) spleen after 30 minutes of intravenous injection of [125I]-16(IMPY); assay type: ADME, organism-based; conditions: in vivo, 0.5 h; outline: as §1
Mus musculus [5] = assay: Biodistribution of radioactivity in normal mice (ICR) lung after 1 hour of intravenous injection of [125I]-16(IMPY); assay type: ADME, organism-based; conditions: in vivo; outline: as §1
Mus musculus [6] = assay: Biodistribution of radioactivity in normal mice (ICR) lung after 30 minutes of intravenous injection of [125I]-16(IMPY); assay type: ADME, organism-based; conditions: in vivo, 0.5 h; outline: as §1
Mus musculus [7] = assay: Biodistribution of radioactivity in normal mice (ICR) muscle after 30 minutes of intravenous injection of [125I]-16(IMPY); assay type: ADME, organism-based, Muscle tissue; conditions: in vivo, 0.5 h; outline: as §1
Mus musculus [8] = assay: Biodistribution of radioactivity in normal mice (ICR) skin after 2 hours of intravenous injection of [125I]-16(IMPY); assay type: ADME, organism-based, Zone of skin; conditions: in vivo; outline: as §1
Mus musculus [9] = assay: Biodistribution of radioactivity in normal mice (ICR) kidney after 6 hours of intravenous injection of [125I]-16(IMPY); assay type: ADME, organism-based; conditions: in vivo; outline: as §1
Mus musculus [10] = assay: Biodistribution of radioactivity in normal mice (ICR) kidney after 30 minutes of intravenous injection of [125I]-16(IMPY); assay type: ADME, organism-based; conditions: in vivo, 0.5 h; outline: as §1
Mus musculus [11] = assay: Biodistribution of radioactivity in normal mice (ICR) heart after 2 minutes of intravenous injection of [125I]-16(IMPY); assay type: ADME, organism-based; conditions: in vivo; outline: as §1
Mus musculus [12] = assay: Biodistribution of radioactivity in normal mice (ICR) heart after 24 hours of intravenous injection of [125I]-16(IMPY); assay type: ADME, organism-based; conditions: in vivo; outline: as §1
Mus musculus [13] = assay: Biodistribution of radioactivity in normal mice (ICR) heart after 2 hours of intravenous injection of [125I]-16(IMPY); assay type: ADME, organism-based; conditions: in vivo; outline: as §1
Mus musculus [14] = assay: Biodistribution of radioactivity in normal mice (ICR) lung after 2 minutes of intravenous injection of [125I]-16(IMPY); assay type: ADME, organism-based; conditions: in vivo; outline: as §1
Mus musculus [15] = assay: Biodistribution of radioactivity in normal mice blood after 30 minutes of intravenous injection of [125I]-16(IMPY); assay type: ADME, organism-based; conditions: in vivo, 0.5 h
Outline: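 Male ICR mice (2-3 months old, 20-30 g) under ether anesthesia; 0.15 mL of 0.1% bovine serum albumin solution containing the iodine-125 tracer injected into the tail vein. Mice killed by cardiac excision at set times. Organs removed, weighed and gamma-counted. Percent dose per organ derived against diluted aliquots of the injectate.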

Mus musculus [16] = assay: Biodistribution of radioactivity in normal mice (ICR) muscle after 24 hours of intravenous injection of [125I]-16(IMPY); assay type: ADME, organism-based, Muscle tissue; conditions: in vivo; outline: as §1
Mus musculus [17] = assay: Biodistribution of radioactivity in normal mice (ICR) brain after 6 hours of intravenous injection of [125I]-16(IMPY); assay type: ADME, organism-based; conditions: in vivo; outline: as §1
Mus musculus [18] = assay: Biodistribution of radioactivity in normal mice (ICR) heart after 30 minutes of intravenous injection of [125I]-16(IMPY); assay type: ADME, organism-based; conditions: in vivo, 0.5 h; outline: as §1
Mus musculus [19] = assay: Biodistribution of radioactivity in normal mice blood after 2 hours of intravenous injection of [125I]-16(IMPY); assay type: ADME, organism-based; conditions: in vivo; outline: as §1
Mus musculus [20] = assay: Biodistribution of radioactivity in normal mice (ICR) muscle after 2 hours of intravenous injection of [125I]-16(IMPY); assay type: ADME, organism-based, Muscle tissue; conditions: in vivo; outline: as §1
Mus musculus [21] = assay: Biodistribution of radioactivity in normal mice (ICR) liver after 2 minutes of intravenous injection of [125I]-16(IMPY); assay type: ADME, organism-based; conditions: in vivo; outline: as §1
Mus musculus [22] = assay: Biodistribution of radioactivity in normal mice blood after 1 hour of intravenous injection of [125I]-16(IMPY); assay type: ADME, organism-based; conditions: in vivo; outline: as §1
Mus musculus [23] = assay: Biodistribution of radioactivity in normal mice (ICR) heart after 1 hour of intravenous injection of [125I]-16(IMPY); assay type: ADME, organism-based; conditions: in vivo; outline: as §1
Mus musculus [24] = assay: Biodistribution of radioactivity in normal mice (ICR) lung after 24 hours of intravenous injection of [125I]-16(IMPY); assay type: ADME, organism-based; conditions: in vivo; outline: as §1
Mus musculus [25] = assay: Biodistribution of radioactivity in normal mice (ICR) skin after 2 minutes of intravenous injection of [125I]-16(IMPY); assay type: ADME, organism-based, Zone of skin; conditions: in vivo; outline: as §1
Mus musculus [26] = assay: Biodistribution of radioactivity in normal mice (ICR) liver after 6 hours of intravenous injection of [125I]-16(IMPY); assay type: ADME, organism-based; conditions: in vivo; outline: as §1
Mus musculus [27] = assay: Biodistribution of radioactivity in normal mice (ICR) brain after 24 hours of intravenous injection of [125I]-16(IMPY); assay type: ADME, organism-based; conditions: in vivo; outline: as §1

Compound: CN(C)c1ccc(-c2cn3cc(I)ccc3n2)cc1
- Dose/organ (Mus musculus [1]): 2.19%
- Dose/organ (Mus musculus [2]): 0.04%
- Dose/organ (Mus musculus [3]): 0.2%
- Dose/organ (Mus musculus [4]): 0.09%
- Dose/organ (Mus musculus [5]): 0.34%
- Dose/organ (Mus musculus [6]): 0.31%
- Dose/organ (Mus musculus [7]): 6.08%
- Dose/organ (Mus musculus [8]): 3.14%
- Dose/organ (Mus musculus [9]): 0.25%
- Dose/organ (Mus musculus [10]): 1.51%
- Dose/organ (Mus musculus [11]): 0.79%
- Dose/organ (Mus musculus [12]): 0.01%
- Dose/organ (Mus musculus [13]): 0.08%
- Dose/organ (Mus musculus [14]): 1.56%
- Dose/organ (Mus musculus [15]): 2.44%
- Dose/organ (Mus musculus [16]): 0.27%
- Dose/organ (Mus musculus [17]): 0.06%
- Dose/organ (Mus musculus [18]): 0.16%
- Dose/organ (Mus musculus [19]): 1.82%
- Dose/organ (Mus musculus [20]): 2.96%
- Dose/organ (Mus musculus [21]): 20.9%
- Dose/organ (Mus musculus [22]): 2.5%
- Dose/organ (Mus musculus [23]): 0.12%
- Dose/organ (Mus musculus [24]): 0.05%
- Dose/organ (Mus musculus [25]): 5.72%
- Dose/organ (Mus musculus [26]): 1.54%
- Dose/organ (Mus musculus [27]): 0.02%
